Reference: ChEMBL document CHEMBL1125677, “New derivatives of kanamycin B obtained by combined modifications in positions 1 and 6". Synthesis, microbiological properties, and in vitro and computer-aided toxicological evaluation” (J Med Chem, 1991)
≈ marks a conversion by molar mass, not a printed value.

Legend:
Salmonella typhimurium [1] = assay: (§1) Minimum inhibitory concentration was measured against Salmonella Typhimurium ATCC 14028; type: functional, salmonella typhimurium a; details: Salmonella enterica
Method in brief: (§2)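 Agar dilution and microtiter broth dilution, with incubation in Mueller-Hinton medium; MIC expressed in mg/L.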

Bacillus subtilis = assay: Minimum inhibitory concentration was measured against Bacillus subtilis ATCC 6633.; type: functional; method in brief: as §2
Klebsiella pneumoniae [2] = assay: Minimum inhibitory concentration was measured against Klebsiella pneumoniae ATCC 13883; type: functional; method in brief: as §2
Staphylococcus aureus [3] = assay: Minimum inhibitory concentration was measured against Staphylococcus aureus ATCC 25923; type: functional; method in brief: as §2
Pseudomonas aeruginosa = assay: Minimum inhibitory concentration was measured against Pseudomonas aeruginosa ATCC 27853; type: functional; method in brief: as §2
Enterobacter cloacae = assay: Minimum inhibitory concentration was measured against Enterobacter cloacae ATCC 23355; type: functional; method in brief: as §2
Serratia marcescens [4] = assay: Minimum inhibitory concentration was measured against Serratia marcescens S69.; type: functional; method in brief: as §2
[5] = tested on: Staphylococcus epidermidis; assay: Minimum inhibitory concentration was measured against Staphylococcus epidermidis ATCC 12228.; type: functional; method in brief: as §2
Escherichia coli [6] = assay: Minimum inhibitory concentration was measured against Escherichia coli ATCC 25992.; type: functional; method in brief: as §2
Serratia marcescens [7] = assay: Minimum inhibitory concentration was measured against Serratia marcescens ATCC 8100; type: functional; method in brief: as §2
Serratia marcescens [8] = assay: Minimum inhibitory concentration was measured against Serratia marcescens S20.; type: functional; method in brief: as §2
Serratia marcescens [9] = assay: Minimum inhibitory concentration was measured against Serratia marcescens 75012711 producing AAD-(2'')+AAC(6'') modifying enzyme; type: functional; method in brief: as §2
Escherichia coli [10] = assay: Minimum inhibitory concentration was measured against Escherichia coli OLA 290R5 producing AAD-(2'')-modifying enzyme; type: functional
Method in brief: (§3)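 MICs were determined by agar dilution and by microtiter (broth) dilution in Mueller-Hinton medium against strains producing defined aminoglycoside-modifying enzymes. Values are reported in mg/L.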

Escherichia coli [11] = assay: Minimum inhibitory concentration was measured against Escherichia coli 72091801 producing AAC-(3)-I modifying enzyme; type: functional; method in brief: as §3
Escherichia coli [12] = assay: Minimum inhibitory concentration was measured against Escherichia coli 73110901 producing AAC-(6')-I) modifying enzyme; type: functional; method in brief: as §2
Klebsiella pneumoniae [13] = assay: Minimum inhibitory concentration was measured against Klebsiella pneumoniae 00GT3020 producing AAD-(2'')-modifying enzyme; type: functional; method in brief: as §3
Escherichia coli [14] = assay: Minimum inhibitory concentration was measured against Escherichia coli 00000589 producing APH-(3'') modifying enzyme; type: functional; method in brief: as §3
Providencia stuartii [15] = assay: Minimum inhibitory concentration was measured against Providencia stuartii 72052305 producing AAC-(2'') modifying enzyme; type: functional; method in brief: as §2
Escherichia coli [16] = assay: Minimum inhibitory concentration was measured against Escherichia coli 71120101 producing AAD-(4')) modifying enzyme; type: functional; method in brief: as §3
Providencia stuartii [17] = assay: Minimum inhibitory concentration was measured against Providencia stuartii 75082808 producing AAC-(2'') modifying enzyme; type: functional; method in brief: as §2
Escherichia coli [18] = assay: Minimum inhibitory concentration was measured against Escherichia coli 001574-1 producing APH-(3'') modifying enzyme; type: functional; method in brief: as §3
Escherichia coli [19] = assay: Minimum inhibitory concentration was measured against Escherichia coli 76070703 producing AAC-(3)-I modifying enzyme; type: functional; method in brief: as §3
Providencia stuartii [20] = assay: Minimum inhibitory concentration was measured against Providencia stuartii 00000164 producing AAC-(2'') modifying enzyme; type: functional; method in brief: as §2
Serratia marcescens [21] = assay: microbe, parasite or virus in culture
Klebsiella pneumoniae [22] = assay: Minimum inhibitory concentration was measured against Klebsiella pneumoniae 760070702 producing AAC-(3)-I modifying enzyme; type: functional; method in brief: as §2
Staphylococcus aureus [23] = assay: Minimum inhibitory concentration was measured against Staphylococcus aureus 76080401 producing AAD-(4')) modifying enzyme; type: functional; method in brief: as §2
Escherichia coli [24] = assay: Minimum inhibitory concentration was measured against Escherichia coli 0000JR66 producing AAD-(2'')-modifying enzyme; type: functional; method in brief: as §2
Klebsiella pneumoniae [25] = assay: Minimum inhibitory concentration was measured against Klebsiella pneumoniae 75012101 producing AAD-(2'')-modifying enzyme; type: functional; method in brief: as §2
Klebsiella pneumoniae [26] = assay: (§4) Minimum inhibitory concentration was measured against Klebsiella pneumoniae 7608271 producing AAC-(3)-II modifying enzyme; type: functional; method in brief: as §2
Salmonella typhimurium [27] = assay: as §1; type: functional, Salmonella enterica subsp. enterica serovar Typhimurium; method in brief: as §2
Klebsiella pneumoniae [28] = assay: as §4; type: functional; method in brief: as §2; remark: listed apart in the source
[29] = in the assay text read “AAC-(2')” for “AAC-(2'')”

Compound	MIC (Bacillus subtilis) [µg/mL]	MIC (Klebsiella pneumoniae [2]) [µg/mL]	MIC (Staphylococcus aureus [3]) [µg/mL]	MIC (Pseudomonas aeruginosa) [µg/mL]	MIC (Enterobacter cloacae) [µg/mL]	MIC (Serratia marcescens [4]) [µg/mL]	MIC [5] [µg/mL]	MIC (Escherichia coli [6]) [µg/mL]	MIC (Serratia marcescens [7]) [µg/mL]	MIC (Serratia marcescens [8]) [µg/mL]	MIC (Serratia marcescens [9]) [µg/mL]	MIC (Escherichia coli [10]) [µg/mL]	MIC (Escherichia coli [11]) [µg/mL]	MIC (Escherichia coli [12]) [µg/mL]	MIC (Klebsiella pneumoniae [13]) [µg/mL]	MIC (Escherichia coli [14]) [µg/mL]	MIC (Providencia stuartii [15]) [µg/mL]	MIC (Escherichia coli [16]) [µg/mL]	MIC (Escherichia coli [18]) [µg/mL]	MIC (Escherichia coli [19]) [µg/mL]	further results
[N-]=[N+]=NCC1OC(OC2C(O)C(OC3OC(CN)C(O)C(O)C3N)C(N)CC2(N)CO)C(O)C(N)C1O (stereo unspecified)	2 (≈ 3.71 µM)	0.5 (≈ 0.928 µM)	0.5 (≈ 0.928 µM)	> 128	0.25 (≈ 0.464 µM)	> 64	1 (≈ 1.86 µM)	1 (≈ 1.86 µM)	2 (≈ 3.71 µM)	> 64	–	–	–	–	–	–	–	–	–	–	MIC (Salmonella typhimurium [1]): 1 µg/mL (≈ 1.86 µM)
NCC[C@H](O)C(=O)N[C@@H]1C[C@H](N)[C@@H](O[C@H]2O[C@H](CN)[C@@H](O)[C@H](O)[C@H]2O)[C@H](O)[C@H]1O[C@H]1O[C@H](CO)[C@@H](O)[C@H](N)[C@H]1O [AMIKACIN]	–	–	1 (≈ 1.71 µM)	–	1 (≈ 1.71 µM)	2 (≈ 3.42 µM)	–	4 (≈ 6.83 µM)	–	8 (≈ 13.7 µM)	2 (≈ 3.42 µM)	2 (≈ 3.42 µM)	8 (≈ 13.7 µM)	256 (≈ 437 µM)	2 (≈ 3.42 µM)	8 (≈ 13.7 µM)	1 (≈ 1.71 µM)	4 (≈ 6.83 µM)	2 (≈ 3.42 µM)	4 (≈ 6.83 µM)	MIC (Providencia stuartii [17]; [29]): 16 µg/mL (≈ 27.3 µM); MIC (Providencia stuartii [20]): 16 µg/mL (≈ 27.3 µM); MIC (Serratia marcescens [21]): 1 µg/mL (≈ 1.71 µM)
CC(=O)NCC1OC(OC2C(O)C(OC3OC(CN)C(O)C(O)C3N)C(N)CC2(N)CO)C(O)C(N)C1O (stereo unspecified)	8 (≈ 14.4 µM)	2 (≈ 3.61 µM)	1 (≈ 1.8 µM)	> 128	0.25 (≈ 0.451 µM)	> 64	1 (≈ 1.8 µM)	4 (≈ 7.21 µM)	16 (≈ 28.8 µM)	> 64	–	–	–	–	–	–	–	–	–	–	MIC (Salmonella typhimurium [1]): 8 µg/mL (≈ 14.4 µM)
CNC1C(O)C(OC2C(O)C(OC3OC([C@@H](C)N)CCC3N)C(N)CC2(N)CO)OCC1(C)O (stereo partly specified)	–	–	–	–	–	–	–	–	–	–	2 (≈ 4.05 µM)	–	–	8 (≈ 16.2 µM)	–	–	–	–	–	2 (≈ 4.05 µM)	MIC (Klebsiella pneumoniae [22]): 1 µg/mL (≈ 2.03 µM); MIC (Staphylococcus aureus [23]): 0.5 µg/mL (≈ 1.01 µM); MIC (Escherichia coli [24]): 8 µg/mL (≈ 16.2 µM); MIC (Klebsiella pneumoniae [25]): 2 µg/mL (≈ 4.05 µM); MIC (Providencia stuartii [17]; [29]): 8 µg/mL (≈ 16.2 µM); MIC (Klebsiella pneumoniae [26]): 1 µg/mL (≈ 2.03 µM)
NCC1OC(OC2C(N)CC(N)(CO)C(OC3OC(CCl)C(O)C(N)C3O)C2O)C(N)C(O)C1O (stereo unspecified)	1 (≈ 1.88 µM)	0.5 (≈ 0.94 µM)	0.5 (≈ 0.94 µM)	> 128	0.25 (≈ 0.47 µM)	> 64	0.5 (≈ 0.94 µM)	1 (≈ 1.88 µM)	2 (≈ 3.76 µM)	> 64	> 256	8 (≈ 15 µM)	> 256	128 (≈ 241 µM)	> 256	> 128	32 (≈ 60.2 µM)	128 (≈ 241 µM)	2 (≈ 3.76 µM)	–	MIC (Klebsiella pneumoniae [22]): 1 µg/mL (≈ 1.88 µM); MIC (Staphylococcus aureus [23]): 256 µg/mL (≈ 481 µM); MIC (Salmonella typhimurium [27]; Salmonella enterica): 2 µg/mL (≈ 3.76 µM); MIC (Escherichia coli [24]): > 256 µg/mL; MIC (Klebsiella pneumoniae [25]): 16 µg/mL (≈ 30.1 µM); MIC (Klebsiella pneumoniae [26]): > 256 µg/mL; MIC (Providencia stuartii [20]): 256 µg/mL (≈ 481 µM); MIC (Serratia marcescens [21]): 8 µg/mL (≈ 15 µM)
NC[C@H]1O[C@H](O[C@H]2[C@H](O)[C@@H](O[C@H]3O[C@H](CO)[C@@H](O)[C@H](N)[C@H]3O)[C@H](N)C[C@@H]2N)[C@H](N)[C@@H](O)[C@@H]1O [BEKANAMYCIN]	0.5 (≈ 1.03 µM)	0.25 (≈ 0.517 µM)	0.5 (≈ 1.03 µM)	> 128	0.25 (≈ 0.517 µM)	> 64	0.25 (≈ 0.517 µM)	1 (≈ 2.07 µM)	1 (≈ 2.07 µM)	> 64	–	–	–	–	–	–	–	–	–	–	MIC (Salmonella typhimurium [27]; Salmonella enterica): 1 µg/mL (≈ 2.07 µM)
NCC1OC(OC2C(N)CC(N)(CO)C(OC3OC(CO)C(O)C(N)C3O)C2O)C(N)C(O)C1O (stereo unspecified)	0.5 (≈ 0.974 µM)	0.25 (≈ 0.487 µM)	0.25 (≈ 0.487 µM)	> 128	0.25 (≈ 0.487 µM)	> 64	0.25 (≈ 0.487 µM)	0.5 (≈ 0.974 µM)	1 (≈ 1.95 µM)	> 64	> 128	8 (≈ 15.6 µM)	> 128	> 128	> 128	> 128	16 (≈ 31.2 µM)	> 128	4 (≈ 7.79 µM)	–	MIC (Klebsiella pneumoniae [22]): 1 µg/mL (≈ 1.95 µM); MIC (Staphylococcus aureus [23]): > 128 µg/mL; MIC (Salmonella typhimurium [27]; Salmonella enterica): 1 µg/mL (≈ 1.95 µM); MIC (Escherichia coli [24]): > 128 µg/mL; MIC (Klebsiella pneumoniae [25]): 4 µg/mL (≈ 7.79 µM); MIC (Klebsiella pneumoniae [26]): > 128 µg/mL; MIC (Providencia stuartii [20]): > 128 µg/mL; MIC (Serratia marcescens [21]): 4 µg/mL (≈ 7.79 µM)
GENTAMICIN	1	1	1	1	1	128	1	1	1	128	32	64	2	4	32	2	–	2	1	128	MIC (Klebsiella pneumoniae [28]): 256 µg/mL; MIC (Salmonella typhimurium [27]; Salmonella enterica subsp. enterica serovar Typhimurium): 1 µg/mL; MIC (Providencia stuartii [17]; pseudomonas stuartii): 64 µg/mL
